# Data from paper PMC2987701 (Bioorganic & medicinal chemistry letters, 2010).
# “Also recorded” adds a separate entry of the source.
# Key:
# mammalian cell line = test: Cell viability in a mammalian cell line; format: cell-based; details: note [21]
# GST-Bfl-1 [1] = target: T1, GST-Bfl-1 (Homo sapiens, UniProt Q16548); test: High-throughput fluorescence polarization; format: binding; details: result in words
# T1 sequence (Q16548 1-175): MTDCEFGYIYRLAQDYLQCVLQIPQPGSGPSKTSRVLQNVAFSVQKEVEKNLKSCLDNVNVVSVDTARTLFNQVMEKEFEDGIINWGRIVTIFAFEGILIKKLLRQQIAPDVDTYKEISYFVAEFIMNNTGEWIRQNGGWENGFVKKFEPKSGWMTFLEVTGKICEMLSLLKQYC
# GST-Bfl-1 [2] = target: T1, GST-Bfl-1; test: LanthaScreen TR-FRET assay, FITC-Bid BH3 peptide / GST-tagged protein; format: binding; details: result in words
# Outline: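 Test compound at 10 concentrations (2-fold serial dilution, 10% DMSO), in duplicate wells. Preincubated 1 h at 4 °C with GST-Bfl-1 (7.4 nM working solution, Bis-Tris pH 7.0 buffer). Then FITC-Bid (5.6 nM) plus Tb-antibody (2.5 nM) working solution added, 4 h at room temperature in the dark. Read in time-resolved mode: excitation 340 nm, 0.1 ms delay, 1 ms integration, 5 reads averaged. Signal is the 520/490 nm ratio. Controls were buffer without protein and DMSO.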
# [3] = test system: H69AR small cell lung tumor cell; test: Cell-based viability study, tumor cell growth; parameters: species or system human; details: concentration of 10 μM; note [21]
Compound,Potency of Bfl-1 inhibition in words (FP / assay not specified) (GST-Bfl-1 [1]),also measured
O=C1C(Cl)=C(N2CCCCC2)C(=O)N1c1ccc(Cl)c(Cl)c1 [Compound 19],,Effect on cell viability (mammalian cell line; 15 μg/mL): decreased cell viability
O=C1C(Cl)=C(N2CCN(CCOCCO)CC2)C(=O)N1c1ccc(Cl)c(Cl)c1 [Compound 29],Submicromolar,
O=C1C(Cl)=C(N2CCN(CCO)CC2)C(=O)N1c1ccc(Cl)c(Cl)c1 [Compound 28],Submicromolar,
CN1CCN(C2=C(Cl)C(=O)N(c3ccc(Cl)c(Cl)c3)C2=O)CC1 [Compound 1],submicromolar potency,Potency of Bfl-1 inhibition in words (TR-FRET) (GST-Bfl-1 [2]): submicromolar potency; Inhibition of human H69AR small cell lung tumor cell growth [3]: inhibition of human H69AR small cell lung tumor cell growth was observed
CN(C)C1=C(Cl)C(=O)N(c2ccc(Cl)c(Cl)c2)C1=O [Compound 21],equipotent to original hit 1; also recorded: Submicromolar,Effect on cell viability in a mammalian cell line (mammalian cell line; concentration not given): not inhibitory to cell viability
C[C@@H]1CN(C2=C(Cl)C(=O)N(c3ccc(Cl)c(Cl)c3)C2=O)CCN1 [Compound 24],equipotent to original hit 1; also recorded: Submicromolar,
O=C1C(Cl)=C(N2CCOCC2)C(=O)N1c1ccc(Cl)c(Cl)c1 [Compound 22],equipotent to original hit 1; also recorded: Submicromolar,
O=C1C(Cl)=C(N2CCN(C/C=C/c3ccccc3)CC2)C(=O)N1c1ccc(Cl)c(Cl)c1 [Compound 38],Submicromolar,
